Screening data (PubChem)
ADAM10 inh = human ADAM10 inhibitors, primary screen, biochemical, QFRET, HTS. actives 0.62% (n = 370,000). recombinant ADAM10, EDANS/DABCYL FRET peptide cleavage, 3 h. inhibition, % at 7 µM;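 active = inhibition above a per-campaign cutoff equal to the mean of compounds falling between control-based bounds plus 3 SD, cut at about 20% in these data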
ADAM17 inh = ADAM17 inhibitors, primary screen, biochemical, QFRET; recombinant ADAM17, EDANS/DABCYL FRET peptide cleavage; inhibition, % at 6.95 µM; Disintegrin and metalloproteinase domain-containing protein 17 (Homo sapiens), P78536; actives 0.83% (n = 370,000); AID 720648, 2013;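 active = inhibition above the mean of compounds lying between control limits plus 3 SD, set per campaign, cut at about 8.5% in these data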
Target sequence (P78536 215-824 limits assumed): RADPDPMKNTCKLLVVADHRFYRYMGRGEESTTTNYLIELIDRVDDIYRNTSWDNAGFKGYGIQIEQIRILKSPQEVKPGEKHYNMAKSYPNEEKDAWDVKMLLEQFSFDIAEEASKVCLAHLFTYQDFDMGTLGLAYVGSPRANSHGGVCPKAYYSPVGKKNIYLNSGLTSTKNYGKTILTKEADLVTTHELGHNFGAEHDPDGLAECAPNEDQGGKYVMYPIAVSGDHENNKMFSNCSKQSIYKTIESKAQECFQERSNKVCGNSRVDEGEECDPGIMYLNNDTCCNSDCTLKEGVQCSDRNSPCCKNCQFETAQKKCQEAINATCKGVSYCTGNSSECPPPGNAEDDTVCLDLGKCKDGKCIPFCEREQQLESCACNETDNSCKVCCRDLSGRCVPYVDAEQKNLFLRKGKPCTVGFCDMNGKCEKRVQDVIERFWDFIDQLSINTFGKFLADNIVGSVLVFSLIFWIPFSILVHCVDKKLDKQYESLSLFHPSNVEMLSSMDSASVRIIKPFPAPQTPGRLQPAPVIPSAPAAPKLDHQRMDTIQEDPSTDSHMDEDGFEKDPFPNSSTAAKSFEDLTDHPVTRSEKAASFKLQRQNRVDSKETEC
SENP1 inh = human SENP1 catalytic domain inhibitors, primary screen, biochemical, FRET, uHTS; recombinant SENP1 catalytic domain, CyPet-SUMO1-YPet FRET cleavage; inhibition, % at 10 µM; actives 0.21% (n = 360,000);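 active = inhibition at least 30% at 10 µM, raw YFP signal under a set limit, fluorescence ratio 0.5 to 1.5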
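Test system: hSENP1 catalytic domain, recombinant; Amount: 20 pM final SENP1 enzyme; Medium: Tris pH 8 buffer plus EDTA, NaCl, BME, BSA, NP40, catalase; Schedule: 50 min enzyme reaction, room temperature, light-protected; Technique: FRET fluorescence in CFP and YFP emission channels; Controls: no-enzyme wells low, DMSO-plus-enzyme wells high control.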
FAS TE block = FAS thioesterase domain inhibitors, primary screen, biochemical, fluorescence intensity, uHTS; Fatty acid synthase (Homo sapiens), P49327; recombinant FAS-TE, OMFH fluorogenic substrate, fluorescence endpoint; actives 0.67% (n = 360,000); AID 602261, 2012; inhibition, % at 15 µM;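 active = compounds whose normalised, plate-corrected inhibition of enzyme fluorescence in the single-dose primary screen is 50% or more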
ADAM10 confirm = human ADAM10 inhibitors, confirmation, biochemical, QFRET, triplicate; shares compounds with ADAM10 inh; ADAM10 QFRET peptide cleavage, EDANS fluorescence; inhibition, % at 6.95 µM; actives 1% (n = 2,100); AID 743208, 2013;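 active = inhibition above about 20% chosen separately for each screening run, limit read from the data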
ADAM17 counter = ADAM17 inhibitors, counter-screen for ADAM10 exosite inhibitor project, biochemical, QFRET, high throughput; shares compounds with ADAM10 inh; ADAM17 QFRET peptide cleavage, EDANS fluorescence; inhibition, % at 6.95 µM; actives 0.5% (n = 2,100); AID 743214, 2013;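 active = mean triplicate inhibition above the solvent-only control wells' mean plus 3 SD, cut at about 12% in these data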
ADAM10 ctr = ADAM10 inhibitors, counter-screen for ADAM17 exosite inhibitor project, biochemical, FRET, human ADAM10; shares compounds with ADAM17 inh; recombinant ADAM10, EDANS/DABCYL FRET peptide cleavage, 3 h; inhibition, % at 6.95 µM; actives 47% (n = 2,900);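 active = mean inhibition over the triplicate runs exceeds the activity threshold set in the earlier primary screen, cut at about 20% in these data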
ADAM17 confirm = ADAM17 inhibitors, hit retest, confirmation, biochemical, QFRET peptide cleavage. shares compounds with ADAM17 inh. actives 65% (n = 2,900). recombinant ADAM17, EDANS/DABCYL QFRET peptide cleavage. inhibition, % at 6.95 µM;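 active = mean inhibition across replicates above the hit cutoff set in the primary screen, cut at about 8.5% in these data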
Of the large screens only hits and unclear results are named; the others gave an inactive call (follow-up assays come after a bar, where shown). This is a sample that favours compounds with a hit; in the whole collection about 1.9% have one here.

O=C(Nc1ccccc1Cl)O[C@@H]1CC[C@@]23CCCN2C(=O)CCC[C@H]3C1	none (no result: SENP1 inh, FAS TE block)
CC1CCN(c2ccc(C(=O)O)cc2NS(=O)(=O)c2ccc(C(C)(C)C)cc2)CC1	none (no result: SENP1 inh, FAS TE block)
O=c1[nH]c(=S)[nH]c2c1C(c1cccc(C(F)(F)F)c1)OC(CCc1ccccc1)C2 (configuration not stated)	ADAM10 inh 26.7, ADAM17 inh 14.4 | ADAM10 confirm inactive | ADAM17 counter inactive | ADAM10 ctr 29.7 | ADAM17 confirm 16.4
O=C(Nc1ccccc1Cl)OC1CC2CC1[C@H]1CCCCN1[C@H]2Cc1ccccc1 (some centres not stated)	none (no result: SENP1 inh, FAS TE block)
CCCCCOC(=O)C1=C(C)N(C)C(=O)NC1c1cc(Br)c(O)c(OC)c1 (configuration not stated)	ADAM10 inh 20.5, ADAM17 inh 10.5 | ADAM10 confirm inactive | ADAM17 counter inactive | ADAM10 ctr inactive | ADAM17 confirm inactive
COc1cc(C=NN2CCN(C(c3ccccc3)c3ccccc3)CC2)cc(OC)c1OC(C)=O	none (no result: SENP1 inh, FAS TE block)
Cc1cc(Nc2ccc(Cl)cc2)n(-c2cccc(Cl)c2)n1	ADAM10 inh 24, ADAM17 inh 9.8 | ADAM10 confirm inactive | ADAM17 counter inactive | ADAM10 ctr inactive | ADAM17 confirm 11
CCn1c(NCc2ccccc2NS(=O)(=O)c2ccc(C)cc2)nc2ccccc21	ADAM10 inh 27, ADAM17 inh 16 | ADAM10 confirm inactive | ADAM17 counter inactive | ADAM10 ctr 24 | ADAM17 confirm 15
C=CCN1C(C(=O)OC)CN(Cc2cn(Cc3ccc(F)cc3)nn2)CCS1(=O)=O (configuration not stated)	none (no result: SENP1 inh, FAS TE block)
Cc1ccc(C2=CC(=O)C[C@H](c3ccc(F)cc3)C2)cc1	ADAM10 inh 28, ADAM17 inh 12 | ADAM10 confirm inactive | ADAM17 counter inactive | ADAM10 ctr 22 | ADAM17 confirm 17
C[C@@H]1CN([C@H](C)CO)C(=O)c2cc(NC(=O)Nc3ccc(C(F)(F)F)cc3)ccc2O[C@H]1CN(C)S(=O)(=O)c1cccs1	ADAM10 inh 29, ADAM17 inh 13 | ADAM10 confirm inactive | ADAM17 counter inactive | ADAM10 ctr 49 | ADAM17 confirm 33
CCN(CC)C(=O)/C(=C/c1cn(S(=O)(=O)N(C)C)c2ccccc12)NC(=O)c1ccc(OC)cc1	none
Fc1ccc(CNc2nc(-c3ccccc3)nc3ccccc23)cc1	none
O=C(Nc1ccccc1)Nc1cc(OCC(F)(F)F)cc(OCC(F)(F)F)c1	ADAM10 inh 31, ADAM17 inh 15, FAS TE block 52 | ADAM10 confirm inactive | ADAM17 counter inactive | ADAM10 ctr 28 | ADAM17 confirm 17
O=C(NC1CCCCN(Cc2ccc(OC(F)(F)F)cc2)C1=O)c1ccc(F)c(F)c1 (configuration not stated)	none (no result: SENP1 inh, FAS TE block)
CCCCCCNC(=O)CC(c1ccccc1)c1cc(Br)ccc1O (configuration not stated)	ADAM10 inh 35, ADAM17 inh 23 | ADAM10 confirm inactive | ADAM17 counter inactive | ADAM10 ctr 41 | ADAM17 confirm 22
CCOc1cc(/C=N/O)cc(Br)c1OCc1ccc(Cl)cc1	ADAM10 inh 25, ADAM17 inh 8.9 | ADAM10 confirm inactive | ADAM17 counter inactive | ADAM10 ctr 52 | ADAM17 confirm 21
O=C(CN(CCc1ccccc1)S(=O)(=O)c1ccc(F)cc1)N1CCOCC1	none (no result: SENP1 inh, FAS TE block)
COc1cc(CN2CCN(c3cccc(C)c3C)CC2)cc(Br)c1O	ADAM10 inh 23.5, ADAM17 inh 9.8 | ADAM10 confirm inactive | ADAM17 counter inactive | ADAM10 ctr 22.4 | ADAM17 confirm 10.7
CC(C)C[C@@H](CN1CCC[C@H]1CN1C(=O)C(=O)NC[C@@H]1Cc1ccc(O)cc1)N1C[C@H](Cc2ccccc2)N(CC2CCCCC2)C(=O)C1=O	none
CC(C)(C)c1ccc(-c2nnc(SCC(=O)Nc3ccc(S(=O)(=O)Nc4nccs4)cc3)n2-c2ccc(Cl)cc2)cc1	ADAM10 inh 26.7, ADAM17 inh 12.9 (no result: SENP1 inh, FAS TE block) | ADAM10 confirm inactive | ADAM17 counter inactive | ADAM10 ctr 26.6 | ADAM17 confirm 16.5
Cc1ccc(C)c(Cn2cnc3c(cnn3C(C)(C)C)c2=O)c1	none
CC(=O)Oc1ccc([C@@H]2COc3c(ccc4c3C=CC(C)(C)O4)C2)c(OC(C)=O)c1	none
C[C@H](O)[C@@H]1C(=O)N2CCc3c([nH]c4c(-c5ccc6c(c5)OCO6)cccc34)[C@@H]2C[C@@H]1N(C)C(=O)c1ccccc1F	none (no result: SENP1 inh, FAS TE block)
CN[C@H]1C[C@H]2c3[nH]c4c(-c5ccc6c(c5)OCO6)cccc4c3CCN2C[C@H]1[C@H](C)O	none (no result: SENP1 inh, FAS TE block)
O=P(c1ccccc1)(c1ccccc1)C(O)c1cccs1 (configuration not stated)	none
COc1cccc(CNS(=O)(=O)c2ccc3c(c2)NC(=O)CS3)c1	none
COc1ccc(OC)c(-c2nnc3n2N=C(c2ccc(OC)c(OC4CCCC4)c2)CS3)c1	ADAM10 inh 31.1, ADAM17 inh 16.9 | ADAM10 confirm inactive | ADAM17 counter inactive | ADAM10 ctr inactive | ADAM17 confirm inactive
COc1ccc2c(c1)CCCN2C(=O)C1CCCN(S(=O)(=O)c2cccs2)C1 (configuration not stated)	none (no result: SENP1 inh, FAS TE block)
COCOCCn1cc(CN2CCS(=O)(=O)N(Cc3ccc(-c4ccc(Cl)c(Cl)c4)cc3)C(C)C2=O)nn1 (configuration not stated)	ADAM10 inh 23.4, ADAM17 inh 11.2 | ADAM10 confirm inactive | ADAM17 counter inactive | ADAM10 ctr 35.3 | ADAM17 confirm 18.5
O=C(CSc1nc2ccccc2[nH]1)Nc1nc(-c2cccc(Br)c2)cs1	ADAM10 inh 49.8, ADAM17 inh 22.8 | ADAM10 confirm 22.8 | ADAM17 counter inactive | ADAM10 ctr 39.6 | ADAM17 confirm 23.9
CCCCN1CC(COCc2ccccc2)Oc2cccc(OCCN3C(=O)[C@@H]4[C@H](C3=O)C3C=C[C@H]4C3)c2S1(=O)=O (some centres not stated)	ADAM10 inh 26, ADAM17 inh 13 | ADAM10 confirm inactive | ADAM17 counter inactive | ADAM10 ctr 44 | ADAM17 confirm 18
O=C(O)c1ccccc1/C=N/NC(=O)C1CCCCC1	none
